Measured values taken from paper PMC3580291 (Cell Calcium, 2013).
pIC50: −log10 of the molar value. Like-named read-outs stand apart in the source and are kept apart here. One block for each molecule: values may come before it.

Experiments:
Orai3 = settings: cited from earlier work
STIM1/Orai1 currents = STIM1/Orai1 currents (Homo sapiens, UniProt Q96D31); experiment: whole-cell patch-clamp of STIM1-mediated Orai1 currents in HEK293 cells; assay type: cell-based; settings: for inhibition of maximally activated STIM1/Orai1 currents: whole cell inward current at −74 mV, HEK293; for kinetics of Orai1 current inhibition, slower than La^3+: relative to La^3+; for recovery of Orai1 currents upon wash-out: after full block by 10 μM, 4–5 min wash-out with 10 mM Ca^2+ solution
STIM1/Orai1 currents, sequence (Q96D31 whole entry): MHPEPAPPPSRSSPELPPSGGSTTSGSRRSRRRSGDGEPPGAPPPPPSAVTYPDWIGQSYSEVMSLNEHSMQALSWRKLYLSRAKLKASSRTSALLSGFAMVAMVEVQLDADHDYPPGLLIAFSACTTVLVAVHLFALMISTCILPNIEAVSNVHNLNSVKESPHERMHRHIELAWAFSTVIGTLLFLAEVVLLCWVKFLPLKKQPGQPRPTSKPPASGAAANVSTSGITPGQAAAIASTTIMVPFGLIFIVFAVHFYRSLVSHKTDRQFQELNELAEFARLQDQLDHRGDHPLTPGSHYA
STIM1/Orai1 currents, sequence (Q13586 23-685 partner): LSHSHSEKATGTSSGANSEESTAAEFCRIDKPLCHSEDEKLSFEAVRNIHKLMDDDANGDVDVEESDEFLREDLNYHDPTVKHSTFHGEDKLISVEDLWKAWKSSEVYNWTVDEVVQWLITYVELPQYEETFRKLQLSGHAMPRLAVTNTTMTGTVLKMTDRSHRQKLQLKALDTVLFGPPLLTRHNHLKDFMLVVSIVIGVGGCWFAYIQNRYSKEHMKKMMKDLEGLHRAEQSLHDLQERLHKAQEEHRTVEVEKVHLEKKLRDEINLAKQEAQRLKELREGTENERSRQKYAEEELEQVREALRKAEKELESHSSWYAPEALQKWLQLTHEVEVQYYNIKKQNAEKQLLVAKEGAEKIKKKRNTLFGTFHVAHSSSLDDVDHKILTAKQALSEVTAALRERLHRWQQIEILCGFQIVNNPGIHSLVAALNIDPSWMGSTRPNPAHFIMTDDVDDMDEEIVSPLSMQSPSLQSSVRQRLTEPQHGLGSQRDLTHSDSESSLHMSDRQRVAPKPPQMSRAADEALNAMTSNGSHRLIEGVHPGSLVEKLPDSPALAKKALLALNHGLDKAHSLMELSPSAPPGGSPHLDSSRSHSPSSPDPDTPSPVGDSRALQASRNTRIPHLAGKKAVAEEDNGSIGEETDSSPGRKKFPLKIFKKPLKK
How it was run: (§1)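 HEK293 cells transfected with CFP-STIM1 plus YFP-Orai construct and recorded 24 h later. Whole-cell patch clamp at 20–24 °C with passive store depletion via a pipette containing (mM) 145 Cs methanesulfonate, 20 EGTA, 3.5 MgCl2, 8 NaCl, 10 HEPES, pH 7.2. Bath contained 10 mM CaCl2, pH 7.4. Ramps from −90 to +90 mV over 1 s, every 5 s, from 0 mV holding. Inward current taken at −74 mV. Leak correction used the initial trace or post-10 μM La3+ trace.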

Orai2 = settings: high concentrations (50 μM), compared with Orai1; cited from earlier work
CRAC currents = settings: cited from earlier work
Orai1 currents = settings: cited from earlier work
[1] = test system: interleukin-2 (IL-2) production in lymphocytes; settings: cited from earlier work
[2] = test system: CRAC/SOC currents in RBL cells; settings: 30 μM; cited from earlier work
STIM1/Orai3 currents = STIM1/Orai3 currents (Homo sapiens, UniProt Q9BRQ5); experiment: whole-cell patch-clamp of STIM1-mediated Orai3 currents in HEK293 cells; assay type: cell-based; settings: for inhibition of maximally activated STIM1/Orai3 currents: 10 μM, whole cell inward current at −74 mV, HEK293; for recovery of Orai3 currents upon wash-out: after full block by 10 μM, 4–5 min wash-out with 10 mM Ca^2+ solution
How it was run: as §1

human lung mast cells = settings: 3 μM; cited from earlier work
CaV1.2 (L-type) = CaV1.2 (L-type) (Homo sapiens, UniProt Q13936); experiment: selectivity profile, over-expressed ion channel; assay type: cell-based; settings: Activity (IC50), antagonistic action; Human CaV1.2 (L-type)
L-type Ca^2+ channels = L-type Ca^2+ channels (Homo sapiens, UniProt Q13936); experiment: whole-cell patch-clamp of L-type Ca2+ channel expressing HEK293 cells; assay type: cell-based; settings: 10 μM
[3] = biological target: STIM1/Orai1 D110/112/114A (Homo sapiens, UniProt Q96D31, D110A/D112A/D114A); assay type: cell-based; settings: 10 μM
STIM1/Orai1 D110/112/114A, sequence (Q96D31 whole entry D110A/D112A/D114A): as the sequence (Q96D31 whole entry) above, with D110A, D112A, D114A counted along it
STIM1/Orai1 D110/112/114A, sequence (Q13586 23-685 partner): as the sequence (Q13586 23-685 partner) above

[4] = biological target: STIM1-CFP/Orai1-YFP interaction (Homo sapiens, UniProt Q13586+Q96D31); experiment: confocal FRET microscopy of STIM1/Orai1 coupling; assay type: cell-based; settings: 10 μM after store-depletion by thapsigargin; HEK cells
STIM1-CFP/Orai1-YFP interaction, sequence (Q96D31 whole entry): as the sequence (Q96D31 whole entry) above
STIM1-CFP/Orai1-YFP interaction, sequence (Q13586 23-685): as the sequence (Q13586 23-685 partner) above
How it was run: (§2)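 HEK293 cells transfected with CFP/YFP-tagged STIM1 and/or Orai1 and imaged 24 h later by confocal FRET microscopy with 457/488/514 nm laser lines. CFP, FRET and YFP images used about 900–1500 ms illumination. Crosstalk and cross-excitation factors were set per construct daily. Pixelwise corrected FRET (NFRET) was computed after background subtraction, limited to CFP:YFP molar ratio 1:10–10:1. Data given as mean ± S.E.M.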

[5] = biological target: CFP-STIM1/YFP-STIM1 oligomerization (Homo sapiens, UniProt Q13586); experiment: confocal FRET microscopy of STIM1 oligomerization; assay type: cell-based; settings: 10 μM applied 5 min before store-depletion with 2 μM thapsigargin
CFP-STIM1/YFP-STIM1 oligomerization, sequence (Q13586 23-685): as the sequence (Q13586 23-685 partner) above
CFP-STIM1/YFP-STIM1 oligomerization, sequence (Q13586 23-685): as the sequence (Q13586 23-685 partner) above
How it was run: as §2

STIM1/Orai1 E106D = STIM1/Orai1 E106D (Homo sapiens, UniProt Q96D31, E106D); experiment: whole-cell patch-clamp of STIM1-activated Orai1 E106D pore mutant currents; assay type: cell-based
STIM1/Orai1 E106D, sequence (Q96D31 whole entry E106D): as the sequence (Q96D31 whole entry) above, with E106D counted along it
STIM1/Orai1 E106D, sequence (Q13586 23-685 partner): as the sequence (Q13586 23-685 partner) above
How it was run: as §1

[6] = test system: endogenous CRAC channels of RBL-2H3 cells; experiment: whole-cell patch-clamp of endogenous CRAC currents in RBL-2H3 cells; assay type: cell-based, rat; settings: 10 μM; passive store-depletion; −74 mV
How it was run: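 RBL-2H3 cells grown in RPMI 1640 with 10% FBS, 1% penicillin–streptomycin and 1% L-glutamine at 37 °C, 5% CO2. Endogenous CRAC current activated by passive store depletion (20 mM EGTA pipette) in whole-cell mode. Inward current at −74 mV followed during perfusion of 10 μM test compound, with 10 μM La3+ as reference.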

[7] = biological target: 2-APB stimulated Orai3 currents (Homo sapiens, UniProt Q9BRQ5); experiment: whole-cell patch-clamp of 2-APB stimulated Orai3 currents; assay type: cell-based
HEK293 cells = assay type: cell-based
rat-TRPV6 channels = rat-TRPV6 channels (Rattus norvegicus, UniProt Q9R186); experiment: whole-cell patch-clamp of TRPV6 expressing HEK293 cells; assay type: cell-based; settings: 10 μM, −74 mV
rat-TRPV6 channels, sequence (Q9R186 41-767): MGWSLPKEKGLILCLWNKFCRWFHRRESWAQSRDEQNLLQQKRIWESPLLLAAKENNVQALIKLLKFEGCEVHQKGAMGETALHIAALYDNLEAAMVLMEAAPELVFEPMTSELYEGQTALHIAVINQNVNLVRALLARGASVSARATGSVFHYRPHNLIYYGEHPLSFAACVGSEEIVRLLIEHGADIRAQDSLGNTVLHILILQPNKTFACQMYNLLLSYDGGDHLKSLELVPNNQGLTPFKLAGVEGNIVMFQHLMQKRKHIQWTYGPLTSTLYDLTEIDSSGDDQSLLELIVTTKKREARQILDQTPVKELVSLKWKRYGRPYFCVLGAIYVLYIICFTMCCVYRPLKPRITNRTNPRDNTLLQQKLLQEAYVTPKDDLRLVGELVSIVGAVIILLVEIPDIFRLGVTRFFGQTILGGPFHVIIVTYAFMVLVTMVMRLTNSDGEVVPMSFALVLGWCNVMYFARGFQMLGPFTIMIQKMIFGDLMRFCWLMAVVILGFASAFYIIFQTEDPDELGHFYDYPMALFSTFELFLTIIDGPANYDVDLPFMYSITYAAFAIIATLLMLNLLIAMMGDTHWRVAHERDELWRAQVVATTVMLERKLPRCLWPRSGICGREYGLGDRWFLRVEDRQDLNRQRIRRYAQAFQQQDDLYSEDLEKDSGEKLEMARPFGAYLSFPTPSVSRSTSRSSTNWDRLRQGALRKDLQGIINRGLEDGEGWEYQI

RBL mast cells = settings: read-out: IC50 on RBL mast cells; cited from earlier work
[8] = test system: STIM1 clustering in smooth muscle cells; settings: cited from earlier work

Structure (SMILES): NCCOB(c1ccccc1)c1ccccc1 [2-APB, 2-aminoethoxydiphenylborate]
- effect on Orai3 currents (Orai3; 75 μM, independent of STIM1): robust current stimulation
- effect on over-expressed Orai3 (Orai3): robustly stimulated
- effect on STIM1/Orai1 currents (STIM1/Orai1 currents; 75 μM): transient stimulation followed by a complete inhibition
- effect on over-expressed Orai2 (Orai2): less sensitive
- effect on CRAC currents (CRAC currents; concentrations higher than 10 μM): completely blocked
- effect on CRAC currents (CRAC currents; low concentrations (1–5 μM)): enhanced
- effect on over-expressed Orai1 (Orai1 currents; high concentrations (50 μM)): robust block
- effect on Orai1 currents (Orai1 currents; higher concentrations (>40 μM)): inhibit
- effect on Orai1 currents (Orai1 currents; low concentrations (5 μM)): enhance

Structure (SMILES): Cc1nnsc1C(=O)Nc1ccc(-n2nc(C(F)(F)F)cc2C(F)(F)F)cc1 [BTP2]
- effect on interleukin-2 (IL-2) production in lymphocytes [1]: potently blocks

Structure (SMILES): CC/C(=C(/CC)c1ccc(O)cc1)c1ccc(O)cc1 [DES, diethylstilbestrol, reference compound]
- time to full blockade of STIM1-activated Orai1 currents (STIM1/Orai1 currents; 10 μM (Fig. 2B)): ≤ 50 s
- inhibition of maximally activated STIM1/Orai1 currents (STIM1/Orai1 currents; 10 μM): full and rapid blockade
- block of CRAC/SOC currents in RBL cells [2]: effective block

Structure (SMILES): [La+3] [La^3+, reference compound]
- inhibition of L-type Ca^2+ channel currents (L-type Ca^2+ channels): fully blocked
- inhibition of maximally activated STIM1/Orai1 currents (STIM1/Orai1 currents; 10 μM): complete inhibition
- inhibition of TRPV6 currents (rat-TRPV6 channels): fully blocked

Second part, led by results:

- kinetics of Orai1 current inhibition, slower than La^3+ (STIM1/Orai1 currents; 10 μM): 2.5 fold
- inhibition of maximally activated STIM1/Orai1 currents (STIM1/Orai1 currents; 10 μM): complete Orai1 current inhibition
- recovery of Orai1 currents upon wash-out (STIM1/Orai1 currents): not readily reversible
- inhibition of maximally activated STIM1/Orai3 currents (STIM1/Orai3 currents): fully inhibited
- recovery of Orai3 currents upon wash-out (STIM1/Orai3 currents): not readily reversible
Structure (SMILES): O=C(Nc1ccn(Cc2ccccc2Oc2ccccc2)n1)c1c(F)cccc1F [GSK-5503A, 2,6-difluoro-N-(1-(2-phenoxybenzyl)-1H-pyrazol-3-yl)benzamide]

- inhibition of L-type Ca^2+ channel currents (L-type Ca^2+ channels): moderate inhibition
- Hill coefficient, inhibition of Orai1 currents (STIM1/Orai1 currents): ~1
- inhibition of CRAC currents upon intracellular application (STIM1/Orai1 currents; 10 μM intracellular application, data not shown): slight inhibition
- inhibition of STIM1/Orai1 monovalent currents in divalent free (DVF) solution (STIM1/Orai1 currents; 10 μM, Na^+ as main charge carrier): fully blocked
- kinetics of Orai1 current inhibition, slower than La^3+ (STIM1/Orai1 currents; 10 μM): 2.5 fold
- inhibition of maximally activated STIM1/Orai1 currents (STIM1/Orai1 currents; 10 μM): complete Orai1 current inhibition
- recovery of Orai1 currents upon wash-out (STIM1/Orai1 currents): not readily reversible
- effect on FRET plateau representing STIM1/Orai1 interaction [4]: did not significantly alter
- effect on FRET increase (STIM1 oligomerization) upon store-depletion [5]: unaffected
- inhibition of STIM1-activated Orai1 E106D currents (STIM1/Orai1 E106D; 10 μM): no inhibition
- inhibition of maximally 2-APB stimulated Orai3 currents ([7]; 10 μM, 75 μM 2-APB): totally ineffective
- inhibition of maximally 2-APB activated Orai3 currents ([7]; 100 μM): full inhibition
- inhibition at 50 µM ([7]; read-out: inhibition of maximally 2-APB activated Orai3 currents): 50%
- Hill coefficient, inhibition of Orai3 currents (STIM1/Orai3 currents): ~1
- inhibition of maximally activated STIM1/Orai3 currents (STIM1/Orai3 currents): fully inhibited
- recovery of Orai3 currents upon wash-out (STIM1/Orai3 currents): not readily reversible
- inhibition of TRPV6 currents (rat-TRPV6 channels): completely inhibited
Structure (SMILES): O=C(Nc1ccn(Cc2ccc(O)cc2C(F)(F)F)n1)c1c(F)cccc1F [GSK-7975A, 2,6-difluoro-N-(1-(4-hydroxy-2-(trifluoromethyl)benzyl)-1H-pyrazol-3-yl)benzamide]
- Ca^2+ influx in human lung mast cells (human lung mast cells): significantly reduced
- release of inflammatory mediators from human lung mast cells (human lung mast cells): significantly reduced
- pIC50 (CaV1.2 (L-type)): ~5.10
- effect on Ca^2+-induced fast inactivation of STIM1/Orai1 (STIM1/Orai1 currents; 3 μM (Suppl. Fig. 1)): did not significantly increase inactivation
- inhibition of STIM1-activated Orai1 D110/112/114A currents [3]: substantial inhibition almost comparable to that of wild-type Orai1
- inhibition of STIM1-mediated Orai1 E106D currents (STIM1/Orai1 E106D; 100 μM): substantially but not fully restored the inhibitory effect
- inhibition of RBL CRAC currents [6]: fully blocked
- amount of Ca^2+ released from ER stores (HEK293 cells; 10 μM pre-incubation, stimulation by carbachol (CCH) or BHQ): not markedly altered
- inhibition of endogenous store-operated Ca^2+ entry of HEK293 cells (HEK293 cells; pre-incubation with 10 μM, Fura-2): substantially inhibited

- inhibition of maximally activated STIM1/Orai1 currents (STIM1/Orai1 currents; 10 μM): reduced Orai1 currents
Structure (SMILES): COc1ccc(OC)c(-c2ccc(NC(=O)c3ccncc3F)cc2)c1 [Synta-66, N-(2′,5′-dimethoxy-[1,1′-biphenyl]-4-yl)-3-fluoroisonicotinamide, reference compound]
- pIC50 (RBL mast cells): 5.52 to 6.00
- inhibition of maximally activated STIM1/Orai3 currents (STIM1/Orai3 currents): inhibited Orai3 currents at a similar rate to the GSK compounds
- interference with STIM1 clustering [8]: does not interfere with STIM1 clustering
